SENP7 inh = SENP7 protease inhibition. Q9BQF6. recombinant SENP7, Z-RLRGG-aminoluciferin luminescence, 40 min. inhibition, % at 5 µM. 1.5% of 330,000 active. AID 434973;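 active = inhibition above about 50% at the single test dose, limit read from the data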;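 note: plate controls were DMSO with enzyme for no effect and no enzyme buffer wells for full effect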
Apaf1 inhib = inhibitors of human Apaf-1 apoptosome. O14727. reconstituted apoptosome caspase-3 activity, DEVD-Rh110 fluorescence. inhibition, % at 20 µM. 0.71% of 330,000 active. AID 489030; active = inhibition of at least 40% at 20 µM;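 note: plate controls were DMSO wells for no effect and DEVD-CHO caspase inhibitor wells for full effect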
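Material: biochemical Apaf-1 apoptosome reconstitution. Medium: Hepes buffer, pH 7.5. Also added: cytochrome c activation, bis-DEVD rhodamine 110 substrate. Timing: 30 min compound preincubation, 50 min activation, room temperature. Measured by: rhodamine 110 fluorescence at Ex 480/Em 540 nm.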
SENP8 block-1 = inhibitors of human SENP8 protease; purified SENP8, Z-RLRGG-aminoluciferin cleavage, luminescence; inhibition, % at 10 µM; AID 2540; Q96LD8; 1.2% of 330,000 active; in the data active = inhibition above about 50%
UBC13 polyUb = blocks human UBC13 polyubiquitin chain formation. TR-FRET. inhibition, % at 20 µM. 0.47% of 330,000 active. AID 485273; in the data active = inhibition above about 45%, passing the limit was not always enough
SENP6 inh = blocks the human protease SENP6; Q9GZR1; inhibition, % at 10 µM; 1.8% of 330,000 active; Recombinant SENP6 catalytic domain, aminoluciferin luminescence; AID 2599;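 active = inhibition above about 50% at the single tested dose, limit read from the data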;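 note: plate controls were DMSO wells with enzyme for no effect and DMSO wells lacking enzyme for full effect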
Target sequence (Q9GZR1 628-1112 limits assumed): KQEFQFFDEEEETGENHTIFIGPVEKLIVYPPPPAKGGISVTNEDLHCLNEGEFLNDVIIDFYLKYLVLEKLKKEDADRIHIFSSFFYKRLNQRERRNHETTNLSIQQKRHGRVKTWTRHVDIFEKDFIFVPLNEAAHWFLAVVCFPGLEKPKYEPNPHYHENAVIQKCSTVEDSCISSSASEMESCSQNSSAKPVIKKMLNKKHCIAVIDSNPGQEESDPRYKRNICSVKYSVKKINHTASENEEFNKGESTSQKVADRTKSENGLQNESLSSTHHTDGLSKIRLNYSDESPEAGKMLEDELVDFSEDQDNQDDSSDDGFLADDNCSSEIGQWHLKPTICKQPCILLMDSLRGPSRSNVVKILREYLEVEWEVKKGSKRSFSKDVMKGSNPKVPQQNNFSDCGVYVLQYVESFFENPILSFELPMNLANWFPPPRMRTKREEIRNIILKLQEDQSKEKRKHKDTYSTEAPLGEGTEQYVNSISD
SENP8 block-2 = blocks human SENP8 cleavage of Nedd8 substrate; recombinant SENP8, Nedd8 substrate fluorescence; 0.64% of 360,000 active; Q96LD8; inhibition, % at 20 µM; AID 602440; in the data active = inhibition mostly above about 40%, no sharp cut-off; inactive = mostly below about 27%
SENP8 conf = confirmation of human SENP8 protease inhibitors; Recombinant SENP8, Z-RLRGG-aminoluciferin luminescence, 60 min; 40% of 6,200 active; shares compounds with SENP7 inh; AID 488912; inhibition, % at 12.5 µM;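 active = mean inhibition across replicates above about 50%, limit read from the data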
SENP6 confirm = human SENP6 inhibition, confirmed | inhibition, % at 12.5 µM | shares compounds with SENP7 inh | 58% of 6,200 active | recombinant SENP6, Z-RLRGG-aminoluciferin luminescence
SENP7 conf = confirmation of human SENP7 protease inhibitors | 69% of 6,200 active | inhibition, % at 12.5 µM | shares compounds with SENP7 inh | recombinant SENP7, Z-RLRGG-aminoluciferin luminescence, 40 min | AID 488917
Casp3 select = caspase-3 inhibition (SENP selectivity assay) | shares compounds with SENP7 inh | purified caspase-3, Z-DEVD-aminoluciferin luminescence, 60 min | inhibition, % at 12.5 µM | 60% of 6,200 active | AID 488918;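 active = mean inhibition above about 50%, limit read from the data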;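 note: plate controls were enzyme with DMSO for no effect and wells without caspase-3 for full effect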
Target sequence (P42574 28-227 limits assumed): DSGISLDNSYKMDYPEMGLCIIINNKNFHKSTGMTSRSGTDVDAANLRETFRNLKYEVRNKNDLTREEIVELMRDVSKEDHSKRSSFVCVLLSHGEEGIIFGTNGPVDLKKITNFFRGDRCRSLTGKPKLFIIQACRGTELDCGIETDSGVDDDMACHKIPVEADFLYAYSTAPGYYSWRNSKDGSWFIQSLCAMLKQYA
Luc interf = counter-screen for SENP inhibitors: luminescence interference; shares compounds with SENP7 inh; Pre-incubated SENP8/Z-RLRGG-aminoluciferin, luciferase luminescence interference; inhibition, % at 12.5 µM; 39% of 6,200 active; AID 488919;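 active = mean inhibition above about 50% when retested at one dose, limit read from the data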;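 note: plate controls were DMSO wells with completed reaction for no effect and substrate without enzyme for full effect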
Active calls of the source: *; · = not tested or not shown. In the library only some 3% were active in any assay of this set; here they are far more common.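 Rule for the calls, unless noted: active = mean inhibition above about 50% in the one-dose retest (limit read from the data); inactive = the rest.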

SMILES | SENP7 inh | Apaf1 inhib | SENP8 block-1 | UBC13 polyUb | SENP6 inh | SENP8 block-2 | SENP8 conf | SENP6 confirm | SENP7 conf | Casp3 select | Luc interf
CCOC(=O)c1sc2nc3c(cc2c1N)COC(C(C)C)C3 (stereo not given) | 51* | 1 | -3 | 10 | 20 | -262 | 12 | 8 | 6 | 18 | 3
Cc1ccc(O)c(N/C=C/C(=O)c2ccc(F)cc2)c1 | 68* | 18 | 80* | -1 | 82* | -40 | 61* | 80* | 95* | 67* | 22
Brc1ccc(-c2cnc(-c3cccs3)o2)cc1 | 62* | 24 | 41 | 30 | 69* | -370 | 56* | 67* | 86* | 36 | 47
COc1ccc(-c2csc(NC(=O)c3ccccc3F)c2C(=O)O)cc1 | 18 | 6 | 60* | 0 | 68* | -43 | 14 | 73* | 90* | 75* | 76*
Cc1cc(C)n2c(NC3CCCCC3)c(CC(C)C)nc2n1 | · | · | · | · | · | -30 | · | · | · | · | ·
Cc1ccc(Nc2nnc(SCC3CCCCO3)s2)cc1 (stereo not given) | -13 | 2 | -15 | -2 | -10 | 6 | · | · | · | · | ·
COCCNC(=O)c1n[nH]c2ccccc12 | -3 | 11 | -16 | -19 | 3 | 9 | · | · | · | · | ·
O=C(NCCN1CCOCC1)c1cc([N+](=O)[O-])ccc1Cl | 0 | 8 | -11 | -10 | -8 | 16 | · | · | · | · | ·
O=C(CCl)Oc1ccc2occ(C(=O)c3cccs3)c2c1 | 38 | 8 | 27 | 23 | 63* | 14 | 32 | 30 | 66* | 40 | 30
Cc1ccc2nc(-c3ccc(NC(=O)CSCC(=O)O)cc3)sc2c1 | 32 | -9 | 65* | -5 | 82* | -413 | -6 | 66* | 88* | 55* | 68*
COc1ccc([C@H]2CN(c3ccc(OC)cc3)C(=O)[C@@H]2CC(=O)Nc2ccccc2)cc1 | · | · | · | · | · | -15 | · | · | · | · | ·
O=C(Oc1ccccc1)N1CCOCC1 | -2 | 1 | -4 | 5 | 13 | 3 | · | · | · | · | ·
CC(CCl)n1c(=O)c2ccccc2n1C(=O)c1ccccc1 (stereo not given) | · | · | · | · | · | 4 | · | · | · | · | ·
O=C(O)c1ccc(N/N=C/c2ccc(-c3ccccc3)cc2)cc1 | · | · | · | · | · | -340 | · | · | · | · | ·
Cc1cccc(C)c1NC(=O)C(c1ccccc1OC(F)(F)F)N1CCC(c2ccccc2)CC1 (stereo not given) | · | · | · | · | · | 8 | · | · | · | · | ·
COc1cccc(-c2ccc(CN3C(C(C)C)C(=O)N(Cc4cn(CCC5OCCO5)nn4)CCS3(=O)=O)cc2)c1OC (stereo not given) | · | · | · | · | · | 22 | · | · | · | · | ·
N/C(=N\OC(=O)c1ccc2c(c1)OCO2)c1ccc(Cl)cc1 | -6 | -4 | 76* | 0 | 87* | 0 | 23 | 68* | 94* | 86* | 18
N/C(=N\OC(=O)c1ccc(Cl)cc1Cl)c1ccc(Cl)cc1 | 54* | 2 | 37 | 3 | 62* | 18 | 13 | 35 | 69* | 48 | 36
COc1cccc(N=Nc2ccc3ccccc3c2O)c1 | 100* | 21 | 96* | -111 | 89* | 12 | 8 | 31 | 20 | 92* | 0
O=C(Nc1cc(Cl)cc(Cl)c1)c1cccc(OC(F)F)c1 | 14 | 3 | -1 | -8 | 54* | 24 | 42 | 33 | 69* | 8 | 10
O=C(Nc1ccccc1C(=O)N/N=C/c1ccc(O)cc1)c1ccccc1 | 61* | -4 | 23 | -1 | 65* | -128 | -5 | 3 | 81* | 86* | 64*
Cc1ccccc1NC(=O)Cn1c(C)nc2ccc(N)cc2c1=O | 0 | -7 | 3 | 10 | 4 | -404 | · | · | · | · | ·
O=[N+]([O-])c1ccccc1CSc1nc2ccccc2o1 | 9 | 7 | 29 | 18 | 55* | 17 | 18 | 14 | 49 | 7 | 9
CNc1ncnc2c1ncn2[C@H]1CN(C2CCCC2)C[C@@H](CO)O1 | · | · | · | · | · | 0 | · | · | · | · | ·
COc1ccc(NC(=O)CSc2ncn(-c3ccccc3)n2)cc1Cl | 8 | 12 | 5 | -14 | 93* | 13 | 13 | 9 | 4 | 0 | 1
SMILES | SENP7 inh | Apaf1 inhib | SENP8 block-1 | UBC13 polyUb | SENP6 inh | SENP8 block-2 | SENP8 conf | SENP6 confirm | SENP7 conf | Casp3 select | Luc interf
O=C(Nc1ccccc1)C(=O)Nc1cccnc1 | 86* | 0 | 69* | -18 | 76* | 26 | 2 | 26 | 67* | 73* | 8
N#C/C(=C(/O)c1ccc(Br)s1)c1nc2ccccc2[nH]1 | -3 | 1 | -2 | 11 | -6 | -22 | · | · | · | · | ·
CC(C)(C)OC(=O)N1CCC[C@H]1C(=O)N1CCC[C@H]1C(=O)NCc1ccncc1 | · | · | · | · | · | 13 | · | · | · | · | ·
CC(C)c1ccc(N=Cc2c(O)c3ccccc3oc2=O)cc1 | 91* | -17 | 63* | 5 | 85* | -146 | 58* | 60* | 77* | 42 | 31
c1cncc(-c2nc(-c3ccc4c(c3)OCCO4)cs2)c1 | 83* | 11 | 80* | 1 | 79* | -97 | 3 | 81* | 97* | 72* | 80*
Cc1occc1C(=O)O/N=C(\N)c1ccccc1 | 93* | -9 | 91* | 5 | 94* | 11 | 94* | 95* | 102* | 98* | 94*
CCc1nc2cc(NC(=O)C3(C)CCCN(C(C)C)C3)ccc2o1 (stereo not given) | · | · | · | · | · | 7 | · | · | · | · | ·
NS(=O)(=O)c1ccc(S(=O)(=O)N2CCN(C3CCCC3)CC2)cc1 | -8 | 5 | -11 | -6 | -21 | 11 | · | · | · | · | ·
Cc1ccc2nc(CCCc3nc4ccc(C)cc4[nH]3)[nH]c2c1 | -2 | -7 | -2 | 3 | 1 | 7 | · | · | · | · | ·
COc1cc(OC)cc(C(=O)O/N=C(\N)c2cccc(C)c2)c1 | 12 | 7 | -8 | 2 | -3 | 7 | · | · | · | · | ·
Cc1nn(-c2ccccc2)c(-c2ccccc2[N+](=O)[O-])c1CC#N | · | · | · | · | · | 4 | · | · | · | · | ·
Clc1ccc(-c2nc3c4ccccc4ccn3c2Cc2ccsc2)cc1 | · | · | · | · | · | -386 | · | · | · | · | ·
COc1ccc(C=C2C(=O)c3ccccc3C2=O)cc1O | 96* | 8 | 94* | -175 | 95* | 13 | 98* | 98* | 102* | 94* | 20
Cc1ccc(C)c(NC(=S)c2ccc3ccccc3n2)c1 | 39 | 12 | 14 | 8 | 45 | 12 | · | · | · | · | ·
Cc1oc2ccc(OCc3ccccc3Cl)cc2c1C(=O)O | 0 | -1 | 37 | -1 | 62* | 20 | 35 | 40 | 51* | 55* | 22

High-throughput results: PubChem BioAssay, Sanford-Burnham Center for Chemical Genomics
